Values joined by “and” are separate entries in the source; they are usually repeats but may differ in a detail not shown here. Identical values can stand only once.
Legend:
Mus musculus [1] = assay: Tested for anti-lymphosarcoma in mice at the dose of 10 mg/kg; type: functional
In short: (§1)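 Groups of five female C3H mice received 7.5×10^6 Gardner lymphosarcoma (6C3 HED) cells per mouse intraperitoneally. Starting 1 day later, mice were dosed subcutaneously on the lower back once daily for 5 days, with test material in saline or 10% (CH₃)₂SO. Control mice received vehicle only. Read-outs were average survival in days and the number of mice surviving 50 days.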

Mus musculus [2] = assay: Tested for average survival days in control mice at a dose of 10 mg/Kg; type: functional; in short: as §1
Mus musculus [3] = assay: Tested for average survival days in control mice at a dose of 5 mg/Kg; type: functional; in short: as §1
Mus musculus [4] = assay: Number of mice with 50-day survival period after treating with 5 mg/Kg of compound out of 5 tested; type: functional; in short: as §1
Mus musculus [5] = assay: Number of mice with 50-day survival period in control group at a dose of 5 mg/Kg tested out of 5 mice treated; type: functional; in short: as §1
Mus musculus [6] = assay: Number of mice with 50-day survival period after treating with 10 mg/Kg of compound out of 5 tested; type: functional; in short: as §1
Mus musculus [7] = assay: Number of mice with 50-day survival period in control group at a dose of 10 mg/Kg tested out of 5 mice treated; type: functional; in short: as §1
Mus musculus [8] = assay: Tested for anti-lymphosarcoma activity in mice at the dose of 5 mg/kg by determining average survivals
Mus musculus [9] = species: Mus musculus; assay: Tested for average survival days in mice (control); type: functional; in short: as §1
Mus musculus [10] = species: Mus musculus; assay: Tested for anti-lymphosarcoma activity in mice (control) with 50-day survival period out of 5 tested; type: functional; in short: as §1
Mus musculus [11] = assay: Tested for anti-lymphosarcoma activity in mice at the dose of 10 mg/kg by determining average survivals; type: functional; in short: as §1

Row | Structure (SMILES) | Average survival (Mus musculus [1]) [days] | Average survival (Mus musculus [2]) [days] | Average survival (Mus musculus [3]) [days] | No. of survivals (Mus musculus [4]) | No. of survivals (Mus musculus [5]) | No. of survivals (Mus musculus [6]) | No. of survivals (Mus musculus [7]) | Average survival (Mus musculus [8]) [days] | Average survival (Mus musculus [9]) | No. of survivals (Mus musculus [10]) | Average survival (Mus musculus [11])
1 | CN(C)c1ccc(C(=C(c2ccc(N(C)C)cc2)c2ccc(N(C)C)cc2)c2ccc(N(C)C)cc2)cc1 | 37.6 | 14.8 | 14.8 | 1 | 0 | 4 | 0 | 21.5 |  |  | 
2 | CN(C)c1ccc(C(=C2C=CC(=[N+](C)C)C=C2)C(c2ccc(N(C)C)cc2)c2ccc(N(C)C)cc2)cc1 |  |  |  |  |  | 0 |  | 13.2 | 12.2 days | 0 | 
3 | CN(C)c1ccc(C(=C2C=CC(=[N+](C)C)C=C2)C(=C2C=CC(=[N+](C)C)C=C2)c2ccc(N(C)C)cc2)cc1 |  |  |  |  |  | 4 |  |  | 14.8 days and 23 days |  | 37.6 days and 42.8 days

Reference: ChEMBL document CHEMBL1122398, “Some biological properties of the impure dichloride salt of tetrakis[p-(dimethylamino)phenyl]ethylene and a pinacolone” (1983)
